In ChEMBL document CHEMBL5346918, “Design, synthesis and biological evaluation of Nucleosidic CD99 inhibitors that selectively reduce Ewing sarcoma viability” (Eur J Med Chem, 2023):
Activity calls are given as the source filed them. The rule behind the calls is not given here.

Key:
[1] = Cytotoxicity against human A4573 cells assessed as reduction in cell viability incubated for 48 hrs by CellTiter-Blue reagent based […] assay; format: functional; conditions: A4573, 48 h
Method in brief: (§1)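 Cells seeded and grown to 60–80% confluency (usually 18–24 h), then treated 48 h with a range of concentrations prepared in each line's medium. CellTiter-Blue reagent added at the end of treatment and incubated 3–5 h at 37 °C, 5% CO₂. Fluorescence read at 560 nm excitation and 590 nm emission. IC50 from nonlinear regression, log(inhibitor) vs. normalized response.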

TC-32 [2] = test: Cytotoxicity against human TC-32 cells assessed as reduction in cell viability incubated for 48 hrs by CellTiter-Blue reagent based […] assay; format: functional; conditions: TC-32, 48 h; method in brief: as §1
[3] = Cytotoxicity against human TC71 cells assessed as reduction in cell viability incubated for 48 hrs by CellTiter-Blue reagent based […] assay; format: functional; conditions: TC-71, 48 h; method in brief: as §1
SAOS-2 = test: Cytotoxicity against human SAOS-2 cells assessed as reduction in cell viability incubated for 48 hrs by CellTiter-Blue reagent based […] assay; format: functional; conditions: SAOS-2, 48 h; method in brief: as §1
U2OS [4] = test: Cytotoxicity against human U2OS cells assessed as reduction in cell viability incubated for 48 hrs by CellTiter-Blue reagent based […] assay; format: functional; method in brief: as §1
TC-32 [5] = test: Induction of apoptosis in human TC-32 cells assessed as PARP cleavage at 0.1 to 0.4 uM incubated for 48 hrs by western blot analysis; format: functional, cell-based; conditions: dose 0.1-0.4 µM
Method in brief: (§2)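 Cells treated 48 h with three concentrations per agent (0.1, 0.2 or 0.4 μM for one; 10, 20 or 40 μM for another). Total cell lysates immunoblotted for PARP and caspase 3 and their cleaved products. Actin used as loading control and for normalization. ECL signal imaged on PVDF, bands quantified by densitometry.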

TC-32 [6] = test: Induction of apoptosis in human TC-32 cells assessed as caspase-3 cleavage at 0.1 to 0.4 uM incubated for 48 hrs by western blot analysis; format: functional, cell-based; conditions: dose 0.1-0.4 µM; method in brief: as §2
U2OS [7] = test: Induction of apoptosis in human U2OS cells assessed as PARP cleavage at 0.1 to 0.4 uM incubated for 48 hrs by western blot analysis; format: functional, cell-based; conditions: dose 0.1-0.4 µM; method in brief: as §2
U2OS [8] = test: Induction of apoptosis in human U2OS cells assessed as caspase-3 cleavage at 0.1 to 0.4 uM incubated for 48 hrs by western blot analysis; format: functional, cell-based; conditions: dose 0.1-0.4 µM; method in brief: as §2
TC-32 [9] = test: Induction of apoptosis in human TC-32 cells assessed as increase in hypodiploid subG1 population at 0.1 to 0.4 uM incubated for 48 hrs by propidium iodide staining based flow cytometry; format: functional, cell-based; conditions: dose 0.1-0.4 µM
Method in brief: (§3)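 Treatment same as the apoptosis blots (48 h; 0.1–0.4 μM or 10–40 μM). Adherent cells trypsinized and pooled with floating cells, then washed in PBS. Fixed in ice-cold 70% ethanol 1 h on ice, rehydrated, RNase A 100 μg/mL. Stained with propidium iodide at 50 μg/mL final for 1 h on ice. Sub-G1 fraction read by flow cytometry.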

U2OS [10] = test: Induction of apoptosis in human U2OS cells assessed as increase in hypodiploid subG1 population at 0.1 to 0.4 uM incubated for 48 hrs by propidium iodide staining based flow cytometry; format: functional, cell-based; conditions: dose 0.1-0.4 µM; method in brief: as §3

Row | Structure (SMILES) | IC50 [1] [µM] | IC50 (TC-32 [2]) [µM] | IC50 [3] [µM] | IC50 (SAOS-2) [µM] | IC50 (U2OS [4]) [µM] | Activity (TC-32 [5]) | Activity (TC-32 [6]) | Activity (U2OS [7]) | Activity (U2OS [8]) | Activity (TC-32 [9]) | Activity (U2OS [10])
1 | Nc1nc(Cl)nc2c1ncn2[C@H]1C[C@H](O)[C@@H](CO)O1 [CLADRIBINE] | 1.49 | 2.92 | 1.1 | ≥ 50 | ≥ 50 | – | – | – | – | – | –
2 | C=C1O[C@@H](n2cnc3c(N)nc(N4CCOCC4)nc32)[C@@H](F)[C@@H]1O | – | 98 | ≥ 100 | 97.3 | 67 | – | – | – | – | – | –
3 | Nc1nc(-c2ccsc2)nc2c1ncn2[C@H]1C[C@H](O)[C@@H](CO)O1 | ≥ 50 | ≥ 50 | ≥ 50 | ≥ 50 | ≥ 50 | – | – | – | – | – | –
4 | Nc1ncnc2c1ncn2[C@@H]1C[C@@H](O)[C@H](C(=O)O)O1 | ≥ 50 | ≥ 50 | ≥ 50 | ≥ 50 | ≥ 50 | – | – | – | – | – | –
5 | CS(=O)(=O)C[C@H]1O[C@@H](n2cnc3c(N)nc(Cl)nc32)[C@@H](F)[C@@H]1O | ≥ 50 | ≥ 50 | 31.4 | ≥ 50 | ≥ 50 | – | – | – | – | – | –
6 | Nc1ncnc2c1ncn2[C@@H]1O[C@H](C(=O)O)[C@@H](O)[C@H]1F | ≥ 50 | ≥ 50 | ≥ 50 | ≥ 50 | ≥ 50 | – | – | – | – | – | –
7 | Nc1ncnc2c1ncn2[C@@H]1O[C@H](CN2CCOCC2)[C@@H](O)[C@H]1F | ≥ 50 | ≥ 50 | ≥ 50 | ≥ 50 | ≥ 50 | – | – | – | – | – | –
8 | Nc1ncnc2c1ncn2[C@H]1C[C@H](O)[C@@H](CN2CCOCC2)O1 | ≥ 50 | ≥ 50 | ≥ 50 | ≥ 50 | ≥ 50 | – | – | – | – | – | –
9 | Nc1nc(Cl)nc2c1ncn2[C@@H]1O[C@H](CO)[C@@H](O)[C@@H]1F [CLOFARABINE] | 0.18 | 0.13 | 0.09 | ≥ 50 | ≥ 50 | Active | Active | inactive | inactive | Active | inactive
10 | Nc1nc(N2CCOCC2)nc2c1ncn2[C@@H]1O[C@H](CN2CCOCC2)[C@@H](O)[C@@H]1F | – | ≥ 100 | ≥ 100 | ≥ 100 | ≥ 100 | – | – | – | – | – | –
11 | Nc1nc(-c2ccncc2)nc2c1ncn2[C@@H]1O[C@H](CO)[C@@H](O)[C@@H]1F | ≥ 50 | ≥ 50 | ≥ 50 | ≥ 50 | ≥ 50 | – | – | – | – | – | –
12 | Nc1nc(-c2ccoc2)nc2c1ncn2[C@@H]1O[C@H](CO)[C@@H](O)[C@@H]1F | ≥ 50 | ≥ 50 | ≥ 50 | ≥ 50 | ≥ 50 | – | – | – | – | – | –
13 | Nc1nc(-c2cccnc2)nc2c1ncn2[C@H]1C[C@H](O)[C@@H](CO)O1 | 54.4 | 52.2 | 29.3 | 110 | 162 | – | – | – | – | – | –
14 | Nc1nc(-c2ccsc2)nc2c1ncn2[C@@H]1O[C@H](CO)[C@@H](O)[C@@H]1F | ≥ 50 | ≥ 50 | ≥ 50 | ≥ 50 | ≥ 50 | – | – | – | – | – | –
15 | Nc1nc(-c2ccncc2)nc2c1ncn2[C@H]1C[C@H](O)[C@@H](CO)O1 | ≥ 50 | ≥ 50 | ≥ 50 | ≥ 50 | ≥ 50 | – | – | – | – | – | –
16 | Nc1ncnc2c1ncn2[C@@H]1O[C@H](CN2CCOCC2)[C@@H](O)[C@@H]1F | ≥ 50 | ≥ 50 | ≥ 50 | ≥ 50 | ≥ 50 | – | – | – | – | – | –
17 | Nc1nc(Cl)nc2c1ncn2[C@H]1C[C@H](O)[C@@H](COc2cc(C(=O)O)cc(C(=O)O)c2)O1 | – | ≥ 100 | ≥ 100 | ≥ 100 | ≥ 100 | – | – | – | – | – | –
18 | Nc1nc(Cl)nc2c1ncn2[C@@H]1O[C@H](COc2cc(C(=O)O)cc(C(=O)O)c2)[C@@H](O)[C@@H]1F | – | ≥ 100 | 96.7 | 86.5 | ≥ 100 | – | – | – | – | – | –
19 | Nc1nc(Cl)nc2c1ncn2[C@@H]1O[C@H](CN2CCOCC2)[C@@H](O)[C@@H]1F | – | ≥ 100 | ≥ 100 | ≥ 100 | ≥ 100 | – | – | – | – | – | –
20 | Nc1nc(Cl)nc2c1ncn2[C@H]1C[C@H](O)[C@@H](CN2CCOCC2)O1 | – | ≥ 100 | ≥ 100 | 97.3 | ≥ 100 | – | – | – | – | – | –
21 | Nc1ncnc2c1ncn2[C@H]1C[C@H](O)[C@@H](C(=O)O)O1 | ≥ 50 | ≥ 50 | ≥ 50 | ≥ 50 | ≥ 50 | – | – | – | – | – | –
22 | Nc1ncnc2c1ncn2[C@@H]1O[C@H](C(=O)O)[C@@H](O)[C@@H]1F | ≥ 50 | ≥ 50 | ≥ 50 | ≥ 50 | ≥ 50 | – | – | – | – | – | –
23 | Nc1nc(-c2ccoc2)nc2c1ncn2[C@H]1C[C@H](O)[C@@H](CO)O1 | 77.5 | 55 | 67.8 | 172 | 199 | – | – | – | – | – | –
24 | CS(=O)(=O)C[C@H]1O[C@@H](n2cnc3c(N)nc(Cl)nc32)C[C@@H]1O | ≥ 50 | ≥ 50 | 36 | ≥ 50 | ≥ 50 | – | – | – | – | – | –
25 | CSC[C@H]1O[C@@H](n2cnc3c(N)nc(SC)nc32)[C@@H](F)[C@@H]1O | ≥ 50 | ≥ 50 | ≥ 50 | ≥ 50 | ≥ 50 | – | – | – | – | – | –
26 | Nc1ncnc2c1ncn2[C@@H]1C[C@@H](O)[C@H](CN2CCOCC2)O1 | ≥ 50 | ≥ 50 | ≥ 50 | ≥ 50 | ≥ 50 | – | – | – | – | – | –
